Data: ChEMBL document CHEMBL1649120, “Differential effects of inhibiting chitin and 1,3-{beta}-D-glucan synthesis in ras and calcineurin mutants of Aspergillus fumigatus” (2009)
The source made the active and inactive calls. No cut-off for these calls is given here.

Columns and labels:
Aspergillus fumigatus [1] = experiment: Antifungal activity against Aspergillus fumigatus Af293 assessed as increase in chitin cell wall content at 1 ug/ml after 48 hrs; assay type: functional, organism-based
Procedure, shortened: (§1)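 Cultures were grown at 10⁶ conidia/ml in RPMI 1640 with 1 μg/ml drug (single agent or combination) for 48 h at 37°C, 250 rpm. 5 mg of lyophilized mycelium was digested in saturated KOH at 130°C for 1 h, then ethanol-precipitated. Glucosamine was measured by nitrous acid deamination and MBTH/FeCl₃ colour, A650, against a 10 μg/ml glucosamine standard. Output is glucosamine equivalents (μg/ml), from biological triplicate.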

Aspergillus fumigatus [2] = experiment: Antifungal activity against cnaA deficient Aspergillus fumigatus Af293 assessed as increase in calcofluor white staining og conidia at 1 ug/ml after 16 hrss by fluorescence microscopy; assay type: functional, organism-based
Procedure, shortened: (§2)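 10³ conidia/ml were grown on coverslips in RPMI 1640 with or without 1 μg/ml drug for 16 h at 37°C. Coverslips were stained with calcofluor white for 5 min at room temperature, rinsed and mounted. Fluorescence microscopy used a UV exposure fixed at 25 ms, set on the untreated wild type.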

Aspergillus fumigatus [3] = experiment: Antifungal activity against Aspergillus fumigatus Af293 assessed as decrease in 1, 3-beta-D-glucan cell wall content at 1 ug/ml after 48 hrs by aniline blue assay; assay type: functional, organism-based
Procedure, shortened: (§3)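 10⁶ conidia/ml were grown in RPMI 1640 with or without drug for 48 h at 37°C, 250 rpm. Hyphae were washed in 0.1 M NaOH and lyophilized. 5 mg was taken into 1 M NaOH, sonicated and heated at 52°C for 30 min. Aniline blue mix (pH 9.5) was added for 30 min at 52°C. Fluorescence was read at ex 405/em 460 nm against a curdlan standard curve. Results are % change in RFU/mg versus untreated wild type, from five independent experiments.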

Aspergillus fumigatus [4] = experiment: Antifungal activity against Aspergillus fumigatus H237 assessed as abnormal hyphal growth by CLSI method; assay type: functional; conditions: read-out: MEC
Procedure, shortened: (§4)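 MEC by CLSI broth microdilution in RPMI 1640. Conidia were incubated with or without drug for 48 h at 37°C, in triplicate.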

Aspergillus fumigatus [5] = experiment: Antifungal activity against Aspergillus fumigatus H237 expressing dominant-active rasA assessed as increase in chitin cell wall content at 1 ug/ml; assay type: functional, organism-based; procedure, shortened: as §1
Aspergillus fumigatus [6] = experiment: Antifungal activity against cnaA deficient Aspergillus fumigatus Af293 assessed as increase in chitin cell wall content at 1 ug/ml; assay type: functional, organism-based; procedure, shortened: as §1
Aspergillus fumigatus [7] = experiment: Antifungal activity against crzA deficient Aspergillus fumigatus Af293 assessed as increase in calcofluor white staining og conidia at 1 ug/ml after 16 hrss by fluorescence microscopy; assay type: functional, organism-based; procedure, shortened: as §2
Aspergillus fumigatus [8] = experiment: Antifungal activity against Aspergillus fumigatus Af293 assessed as increase in calcofluor white staining og conidia at 1 ug/ml after 16 hrs by fluorescence microscopy; assay type: functional, organism-based; procedure, shortened: as §2
Aspergillus fumigatus [9] = experiment: Antifungal activity against Aspergillus fumigatus H237 expressing dominant-active rasA assessed as decrease in 1, 3-beta-D-glucan cell wall content at 1 ug/ml after 48 hrs by aniline blue assay; assay type: functional, organism-based; procedure, shortened: as §3
Aspergillus fumigatus [10] = experiment: Antifungal activity against Aspergillus fumigatus H237 assessed as increase in chitin cell wall content at 1 ug/ml after 48 hrs; assay type: functional, organism-based; procedure, shortened: as §1
Aspergillus fumigatus [11] = experiment: Antifungal activity against rasA deficient Aspergillus fumigatus H237 assessed as increase in chitin cell wall content at 1 ug/ml; assay type: functional, organism-based; procedure, shortened: as §1
Aspergillus fumigatus [12] = experiment: Antifungal activity against crzA deficient Aspergillus fumigatus Af293 assessed as abnormal hyphal growth by CLSI method; assay type: functional; conditions: read-out: MEC; procedure, shortened: as §4
Aspergillus fumigatus [13] = experiment: Antifungal activity against cnaA deficient Aspergillus fumigatus Af293 assessed as inhibition of hyphal growth at germling stage at 1 ug/ml by CLSI method; assay type: functional, organism-based
Procedure, shortened: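 Conidia were grown as for CLSI susceptibility testing in RPMI 1640 with or without echinocandin (1 μg/ml) for 48 h at 37°C. Hyphal morphology was then examined by bright-field microscopy.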

Aspergillus fumigatus [14] = experiment: Antifungal activity against crzA deficient Aspergillus fumigatus Af293 assessed as increase in chitin cell wall content at 1 ug/ml; assay type: functional, organism-based; procedure, shortened: as §1
Aspergillus fumigatus [15] = experiment: Antifungal activity against Aspergillus fumigatus Af293 expressing crzA gene assessed as abnormal hyphal growth by CLSI method; assay type: functional; conditions: read-out: MEC; procedure, shortened: as §4
Aspergillus fumigatus [16] = experiment: Antifungal activity against Aspergillus fumigatus H237 expressing dominant-active rasA gene assessed as abnormal hyphal growth by CLSI method; assay type: functional; conditions: read-out: MEC; procedure, shortened: as §4
Aspergillus fumigatus [17] = experiment: Antifungal activity against Aspergillus fumigatus Af293 expressing cnaA gene assessed as abnormal hyphal growth by CLSI method; assay type: functional; conditions: read-out: MEC; procedure, shortened: as §4
Aspergillus fumigatus [18] = experiment: Antifungal activity against Aspergillus fumigatus H237 expressing rasA gene assessed as abnormal hyphal growth by CLSI method; assay type: functional; conditions: read-out: MEC; procedure, shortened: as §4
Aspergillus fumigatus [19] = experiment: Antifungal activity against rasA deficient Aspergillus fumigatus H237 assessed as abnormal hyphal growth by CLSI method; assay type: functional; conditions: read-out: MEC; procedure, shortened: as §4
Aspergillus fumigatus [20] = experiment: Antifungal activity against cnaA deficient Aspergillus fumigatus Af293 assessed as decrease in 1, 3-beta-D-glucan cell wall content at 1 ug/ml by aniline blue assay; assay type: functional, organism-based; procedure, shortened: as §3
Aspergillus fumigatus [21] = experiment: Antifungal activity against Aspergillus fumigatus H237 assessed as decrease in 1, 3-beta-D-glucan cell wall content at 1 ug/ml after 48 hrs by aniline blue assay; assay type: functional, organism-based; procedure, shortened: as §3
Candida albicans = experiment: Antifungal activity against Candida albicans SC5314 assessed as increase in chitin cell wall content at 0.125 ug/ml; assay type: functional
Aspergillus fumigatus [22] = experiment: Antifungal activity against cnaA deficient Aspergillus fumigatus Af293 assessed as abnormal hyphal growth by CLSI method; assay type: functional; conditions: read-out: MEC; procedure, shortened: as §4
Aspergillus fumigatus [23] = experiment: Antifungal activity against rasA deficient Aspergillus fumigatus H237 assessed as decrease in 1, 3-beta-D-glucan cell wall content at 1 ug/ml by aniline blue assay; assay type: functional, organism-based; procedure, shortened: as §3
Aspergillus fumigatus [24] = experiment: Antifungal activity against Aspergillus fumigatus Af293 assessed as abnormal hyphal growth by CLSI method; assay type: functional; conditions: read-out: MEC; procedure, shortened: as §4
Aspergillus fumigatus [25] = experiment: Antifungal activity against crzA deficient Aspergillus fumigatus Af293 assessed as decrease in 1, 3-beta-D-glucan cell wall content at 1 ug/ml by aniline blue assay; assay type: functional, organism-based; procedure, shortened: as §3

CC[C@H](C)C[C@H](C)CCCCCCCCC(=O)N[C@H]1C[C@@H](O)[C@@H](NCCN)NC(=O)[C@@H]2[C@@H](O)CCN2C(=O)[C@H]([C@H](O)CCN)NC(=O)[C@H]([C@H](O)[C@@H](O)c2ccc(O)cc2)NC(=O)[C@@H]2C[C@@H](O)CN2C(=O)[C@H]([C@@H](C)O)NC1=O [CASPOFUNGIN]
Activity (Aspergillus fumigatus [1]): Active | Activity (Aspergillus fumigatus [2]): inactive | Activity (Aspergillus fumigatus [3]): Active | minimal effective concentration (Aspergillus fumigatus [4]): 1 µg/mL | Activity (Aspergillus fumigatus [5]): Active | Activity (Aspergillus fumigatus [6]): inactive | Activity (Aspergillus fumigatus [7]): Active | Activity (Aspergillus fumigatus [8]): inactive | Activity (Aspergillus fumigatus [9]): Active | Activity (Aspergillus fumigatus [10]): Active | Activity (Aspergillus fumigatus [11]): Active | minimal effective concentration (Aspergillus fumigatus [12]): 0.5 µg/mL | Activity (Aspergillus fumigatus [13]): Active | Activity (Aspergillus fumigatus [14]): inactive | minimal effective concentration (Aspergillus fumigatus [15]): 1 µg/mL | minimal effective concentration (Aspergillus fumigatus [16]): 0.25 µg/mL | minimal effective concentration (Aspergillus fumigatus [17]): 1 µg/mL | minimal effective concentration (Aspergillus fumigatus [18]): 1 µg/mL | minimal effective concentration (Aspergillus fumigatus [19]): 8 µg/mL | Activity (Aspergillus fumigatus [20]): Active | Activity (Aspergillus fumigatus [21]): Active | fold change (FC) (Candida albicans): 2 | minimal effective concentration (Aspergillus fumigatus [22]): 0.25 µg/mL | Activity (Aspergillus fumigatus [23]): Active | minimal effective concentration (Aspergillus fumigatus [24]): 1 µg/mL | Activity (Aspergillus fumigatus [25]): Active
